The values that follow come from the EternaBench riboswitch data.

For the data set, the system named is MS2 coat protein. The experiment in a line: apparent Kd, MS2 coat protein; higher = weaker binding; RNA-MaP array; FMN 200 µM where present. The procedure, abridged:
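Designs were transcribed by stalled E. coli RNA polymerase on Illumina sequencing-chip clusters. They were titrated with SNAP-549-labelled MS2 coat protein from 0.7 or 1.5 nM, doubling to 3 µM, in 100 mM Tris-HCl pH 7.5, 80 mM KCl, 4 mM MgCl2, BSA, DTT, yeast tRNA and Tween-20, without and then with constant ligand. The apparent Kd is the median of filtered per-cluster fits after normalisation of green signal to red-channel RNA signal and control-cluster median Fmax.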

Setting [1] is: designed as: ON switch for flavin mononucleotide, no ligand.
[2] abbreviates: ligand present: flavin mononucleotide, designed as: ON switch for flavin mononucleotide.
The mark [3] stands for this setting: designed as: OFF switch for flavin mononucleotide, no ligand.
Setting [4] is: ligand present: flavin mononucleotide, designed as: OFF switch for flavin mononucleotide.

Regarding “UCCAAACCGUAGAAGGGUGACAUGAGGAUCACCCAUGUGCAGCAGCCGUGAACGGCCAUGCUGCCACAGGAUAUACGGAGGAGU”, the apparent Kd (in general, the concentration giving half-maximal binding under the conditions of the assay) runs as follows: under setting [1], 28.9 nM; under setting [2], 67.3 nM.
“UGUUGUAUUACAGGAUAUCUAUUGAUUUUAUUUAGAGAAGGGUAUUCACAUGAGGAUCACCCAUGUAUAUACGAGGAAGUUGUG”: the “apparent Kd” value under setting [1] was 54.6 nM and the “apparent Kd” value under setting [2] was 62.7 nM.
For “GUCAGCUCGUGAGGAUAUACAUAAUCCUAAGAUCACAUGAGGAUCACCCAUGUAGAAGGCACGAGCUGAUAAGCACGAAAGUGC”, the “apparent Kd” value under setting [3] is 8.89 nM and the “apparent Kd” value under setting [4] came to 50.2 nM.
Turning to “CUUUUGUGAGGAUAUCAGUAGUAAAAAUAUAAAAUUACUACUGAGAAGGCACAUGAGGAUCACCCAUGUUCCUC”, the “apparent Kd” value by setting is: under setting [3], 39.7 nM; under setting [4], 244 nM.
Consider “UUUUAUUAGUAAGGAUAUACUAGCGAUGAGCUUGUAGAAGGUACAGUCUUAUGUAUAACAUGUUAACAUGAGGAUCACCCAUGU”, for which the “apparent Kd” value is, setting by setting: under setting [1], 38.6 nM; under setting [2], 22.4 nM.
Consider “UAUAUAUAGGCAGGAUAUACAUGUAUAUAUAAUAUAUUAUAUAUUAUUACAUGAGGAUCACCCAUGUAGAAGGGCCAUAUUAUA”, for which the “apparent Kd” value reads like this: under setting [3], 41.3 nM; under setting [4], 65.9 nM.
On to “GUAGCAAUCGGAGGAUAUUCAUAGCCGAAAGGCACAUGAGGAUCACCCAUGUGGCGAAAGCCUUGGGAGAAGGCCGAUUGCUAC”, for which the “apparent Kd” value under setting [1] worked out at 324 nM and the “apparent Kd” value under setting [2] was determined as 18 nM.
In the case of “AUGUACCUAGGAUAUACAUGAGGAUCACCCAUGUCACAAAUAAAACACAGGUAUCCUGGUAGAAGGAGGAACAA”, the “apparent Kd” value reads like this: under setting [3], 25 nM; under setting [4], 105 nM.
“AGUCCUGAUGUUAGGAUAUGCAACUAGCCAUUGUAGCAGAAGGAACAUGAGGAUCACCCAUGUACAAAGACCCA”: the “apparent Kd” value under setting [3] worked out at 30.1 nM and the “apparent Kd” value under setting [4] is 55.4 nM.
The corresponding values for “CCUGUACAUGAGGAUCACCCAUGUUAGGAUAUCUCGCCGUCGGCUUGCCGACGGUAUUAGAGAAGGGACAAGGG” are 32.3 nM and 37.6 nM.
Take “UAUUUUUAUGUAAGGAUAUGGGUUUGGUUGCGGGCUUAGAAGGUACAUGAGGAUCACCCAUGUAUAAUGUGCGU”: the “apparent Kd” value by setting is: under setting [3], 29.6 nM; under setting [4], 30.5 nM.
Take “GGUGCGAUGUAGAAGGCAGAUCUGAUUCAGAUCUGAGGAUAUACAUGAGGAUCACCCAUGUAAACGCACCGCACGAGAGUGCAA”: the “apparent Kd” value runs as follows: under setting [3], 6.6 nM; under setting [4], 8.12 nM.
As for “CCACGGCACUCGUUGGUACGGGCAGAGGAUAUCGACAUGAGGAUCACCCAUGUGGAUGUAUAUGUCGAGAAGGCUGAUUCGUCU”, the “apparent Kd” value came out at 44 nM under setting [3] and 197 nM under setting [4].
The corresponding values for “UACAUGAGGAUCACCCAUGUUUUGUCGUGUAUGGUAUUUAUCUAGGAUAUCAAUUUGUAUAUUUAUGAGAAGGAGAAUAUUAAU” are 34.5 nM and 39.6 nM.
For “ACUAUACGAGGAUAUGCUGUCAAUACUCCGGAGUUAGUAUGACAUGAGGAUCACCCAUGUAGAAGGCGUAUACU” the same measures were 26.7 nM and 19.6 nM.
For “GGACAUGUCGUCUACAUGAGGAUCACCCAUGUCGAUAGACAUGAGGAUAUCGAUAAGAAUUGUAUCGAGAAGGCAUGUAGGUCC”, the “apparent Kd” value turned out to be 68.4 nM under setting [1] and 50.6 nM under setting [2].
Take “AGGAUGUUAGGAUAUCGGAGAUGCGGGAGGAGGUGGAGGUACGAGAAGGAACAUGAGGAUCACCCAUGUGGAAG”: the “apparent Kd” value is 20.3 nM under setting [3] and 19.9 nM under setting [4].
In the case of “CGCAAGUAUACAUGAGGAUCACCCAUGUCAAUCAUGGUAUUCAGAAGGUACAAUUCAAUAUAUAGUAAGGAUAUGAAAUUUGCG”, the “apparent Kd” value reads like this: under setting [1], 107 nM; under setting [2], 112 nM.
As to “UAUCUGUCGGUCAGGAUAUCGUUUGCCACUGUAGCCGAGAAGGGACAUGAGGAUCACCCAUGUGAUUCACGGCA”, the “apparent Kd” value under setting [3] came out at 23.1 nM and the “apparent Kd” value under setting [4] came out at 27.1 nM.
Consider “UGAUUGCGUGUUAGGAUAUGGUUUGGUGUUUCGGGCUAGAAGGGACAUGAGGAUCACCCAUGUAACUGGCGGGU”, for which the “apparent Kd” value was determined as 54.9 nM under setting [3] and 67.7 nM under setting [4].
For “AUAGUUAGUAUAGAUGAGGGCAGCAGAAGGCAAUAUGCUUGUGCCGACAUGAGGAUCACCCAUGUUGAGGAUAUGCGUCCUUCG” the same measures were 6 nM and 16.9 nM.
The corresponding values for “GGUUGGCGAGGAUAUACAUGAGGAUCACCCAUGUGGUCCUGUGGCUGGUCUAACCUUUGUAGAAGGCGCGGGUC” are 225 nM and 186 nM.
For “AAAAAGGGAGGAUAUACAUGAGGAUCACCCAUGUGAAAAAAAAAAAAAAAAAAAAAAAGUAGAAGGCCCAAAAA” the same measures were 67.1 nM and 53.8 nM.
Regarding “ACUGUUUGAUUCCUCUUAUACAUGAGGAUCACCCAUGUUAUCGAGGAUAUGCAUUAGAGUGUUUAGCAGAAGGCGAUGUAAUUG”, the “apparent Kd” value came to 6.84 nM under setting [3] and 19.9 nM under setting [4].
For “CAAGGCGUUGACCGACUCCAGACAUGAGGAUCACCCAUGUAGAAGGAUAUGUACCGCACCCUUGGACAGAAGGUCUACUGGGUU” the same measures were 17 nM and 38.9 nM.
For the sequence “UUGGACGUCGUAGGAUAUGUAGGAUAUUCCUACAUGAGGAUCACCCAUGUUAACAUGGAAGAAGGACAGAAGGACGAUGUCCAU”, the “apparent Kd” value runs as follows: under setting [1], 326 nM; under setting [2], 4.76 nM.
For “AGCUGGAGAGGAUAUACGUGAGUGAUAAAAGUCUGAUAACUACAUGAGGAUCACCCAUGUAGAAGGCUCUGGCA”, the “apparent Kd” value worked out at 66.2 nM under setting [3] and 19.4 nM under setting [4].
The corresponding values for “ACAUGAUCAGGAUAUACAUGAGGAUCACCCAUGUUUAUCAGGGAAAAACCUUCUACAUGUAGAAGGGAUCUUGU” are 14.9 nM and 14.2 nM.
Regarding “AAAAGCUAAGGAUAUACAUGAGGAUCACCCAUGUACACCGGUACGGGUGCGAACUCCUGUAGAAGGUGGGAUAA”, the “apparent Kd” value is, setting by setting: under setting [3], 148 nM; under setting [4], 159 nM.
Turning to “GUAUUGAUAACAGGAUAUAUGAGUCCUACAUGAGGAUCACCCAUGUAGGUGAUCAGCCGUGAUUAGUAGAAGGGUUAUCAAUAC”, the “apparent Kd” value was 12.5 nM under setting [1] and 5.98 nM under setting [2].
For the sequence “AGAUGUACCUAGGAUAUCCGUCGAAUUGGACUAGGAGAAGGAGGUACAUGAGGAUCACCCAUGUAUGACUCCUG”, the “apparent Kd” value under setting [3] came to 10.5 nM and the “apparent Kd” value under setting [4] worked out at 13.1 nM.
As for “UUAAUUAUACAAGGAUAUCUAUUGUUAUUUCGACUUACAUGAGGAUCACCCAUGUUAAUAUAUUUAGAGAAGGUGUAUUUUCAG”, the “apparent Kd” value under setting [1] amounted to 86.8 nM and the “apparent Kd” value under setting [2] was 36.5 nM.
Take “ACGGAGUCAGGAUAUUUAGAGCGUUGGCAAUGCUAGCGCAUGGAGAAGGGACAUGAGGAUCACCCAUGUUUGGA”: the “apparent Kd” value reads like this: under setting [3], 39.9 nM; under setting [4], 39.9 nM.
Consider “AUUGUGUUAGGAUAUGCUUAUGGUGGGUAGUCCAGUAUGAAGUAGAAGGGACAUGAGGAUCACCCAUGUGCUCA”, for which the “apparent Kd” value reads like this: under setting [3], 60.1 nM; under setting [4], 56.2 nM.
Regarding “GUGCGAGUGCCACAGGAUAUACGUGGAUCGACAUGAGGAUCACCCAUGUAUAUCCUAAUAAUUGCGUAGAAGGGUGGUCAGUCGG”, the “apparent Kd” value amounted to 786 nM under setting [1] and 289 nM under setting [2].
With “GACAUGAGGAUCACCCAUGUCCUUCCAGAAGGCUGGCGCGCGAAACCUAAAUCAGUUCCGCGCACAGAGGAUAUGGGCAGUUGG”, the “apparent Kd” value was 72.2 nM under setting [1] and 15.9 nM under setting [2].
Regarding “UUUGGGAACUCUAUGGGCCGCUACAUGAGGAUCACCCAUGUGCAGGAUAUAGGUGUUACUACCGCCUAGAAGGGCACAGACUGA”, the “apparent Kd” value runs as follows: under setting [3], 23.4 nM; under setting [4], 42.5 nM.
The corresponding values for “GCUGCAUAGGCAGGAUAUGCAAAAGCAGAUGCAAAGCAUCUGCAAAAUACAUGAGGAUCACCCAUGUAGAAGGGCCUGUGCAGU” are 23.1 nM and 20.6 nM.
“AAAUCUCAGAUAGGAUAUAUAGGAUAACUUAAGACCUAACAUGAGGAUCACCCAUGUGAUUAUUCGUAGAAGGAUCAUUGACCC”: the “apparent Kd” value came to 166 nM under setting [1] and 175 nM under setting [2].
On to “GCAGGCUUCGAGAAGGACAUGAGGAUCACCCAUGUGCGUGUGAAGCAGCCGUGAGGCUGCAUCAUGUAGGAUAUCGGAGUCUGC”, for which the “apparent Kd” value stood at 70.8 nM under setting [3] and 573 nM under setting [4].
For “CUUUUGGGAGGAUAUACAUGAGGAUCACCCAUGUGGUCGUGACCAAGUAAGCGCACUCGUAGAAGGCCCACGAC” the same measures were 66.7 nM and 98 nM.
In the case of “UCAUAACAUGAGGAUCACCCAUGUCAGGAUAUGAUACUAUGUACUUCGGUACAUAGUAUCAGAAGGGACAUGCU”, the “apparent Kd” value runs as follows: under setting [3], 121 nM; under setting [4], 18.6 nM.
As to “UGACACAUGAGGGUCUCCCAUGACAUGAGGAUCACCCAUGUGCAGGAUAUACGUGUGAUGGUAUAGUAGAAGGGCACUCUAUGU”, the “apparent Kd” value by setting is: under setting [3], 46.4 nM; under setting [4], 65.8 nM.
In the case of “CACCGACCCUAUGUGUUCUAAACAUGAGGAUCACCCAUGUAUAGAAGGGUCUUCGCGAAACGCAGACAGGAUAUGUACAGGAGU”, the “apparent Kd” value runs as follows: under setting [3], 7.23 nM; under setting [4], 13.6 nM.
In the case of “CCACGUCACAUCUACAUGAGGAUCACCCAUGUCGAAAGACAUGAGGAUAUGCAUCCUAAUUGGAUGCAGAAGGCAUGGACGUGG”, the “apparent Kd” value reads like this: under setting [1], 1080 nM; under setting [2], 71.2 nM.
Consider “CAAAGGUGAGGAUAUGCAUAACUAUGACGAAAGUCAUAAACACAUGAGGAUCACCCAUGUAGAAGGCGCCACAA”, for which the “apparent Kd” value reads like this: under setting [3], 63.6 nM; under setting [4], 47.8 nM.
Turning to “GCAGCACUGUUUUACAUGAGGAUCACCCAUGUCGAUUGUUAUGAGGAUAUGCAUCGUAUGAAGAUGCAGAAGGCAUUGUGCUGC”, the “apparent Kd” value amounted to 8.32 nM under setting [1] and 5.48 nM under setting [2].
“AAAUUAAGAAGAGGAUAUUGACAUGAGGAUCACCCAUGUAUUUGGGAAUGUUUACUGAAUUCUUACAAGAAGGUUUACGAACUU”: the “apparent Kd” value was determined as 157 nM under setting [3] and 99.7 nM under setting [4].
